Our source for the Ki, IC50 and Imax values is ChEMBL document CHEMBL1136861, “Identification of a series of benzoxazoles as potent 5-HT6 ligands” (Bioorg Med Chem Lett, 2009).

SMILES strings stand for the structures.

T1 sequence (P50406 whole entry): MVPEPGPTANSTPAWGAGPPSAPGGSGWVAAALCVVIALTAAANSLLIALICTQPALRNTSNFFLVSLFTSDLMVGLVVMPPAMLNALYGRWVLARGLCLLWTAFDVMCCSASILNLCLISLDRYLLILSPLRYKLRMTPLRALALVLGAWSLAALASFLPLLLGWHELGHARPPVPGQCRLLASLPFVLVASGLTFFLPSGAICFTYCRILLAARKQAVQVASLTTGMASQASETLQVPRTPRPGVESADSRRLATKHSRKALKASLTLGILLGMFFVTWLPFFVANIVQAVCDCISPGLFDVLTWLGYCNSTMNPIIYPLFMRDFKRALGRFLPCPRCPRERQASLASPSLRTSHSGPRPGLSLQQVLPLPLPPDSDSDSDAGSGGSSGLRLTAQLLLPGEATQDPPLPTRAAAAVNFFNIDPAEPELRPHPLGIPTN

One assay deals with T1, 5-hydroxytryptamine receptor 6 (Homo sapiens, UniProt P50406). Description: Displacement of [3H]LSD from human cloned 5HT6 receptor expressed in human HeLa cells. Type of assay: cell-based. Put shortly:
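Human 5-HT6 receptor cloned and stably expressed in HeLa cells; competition binding with [3H]-LSD as radioligand; Ki values determined in triplicate.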
`O=S(=O)(c1ccccc1)c1cccc2oc(N3CCNCC3)nc12` registered a Ki of 41 nM.

`O=S(=O)(c1cccc2ccccc12)c1cccc2oc(N3CCN(CCCc4ccccc4)CC3)nc12` yielded a Ki of 127 nM.

Consider `CN1CCN(c2nc3c(S(=O)(=O)c4cccc5ccccc45)cccc3o2)CC1`, for which the inhibition constant (Ki) was determined as 9.7 nM.

With `O=S(=O)(c1cccc2ccccc12)c1cccc2nc(N3CCNCC3)oc12`, affinity was put at a Ki of 7.1 nM.

Compound `O=S(=O)(c1cccc2ccccc12)c1cccc2oc(N3CCN(C4CCCC4)CC3)nc12` displayed an inhibitory constant (Ki) of 79 nM.

The next assay has as its target T1, 5-hydroxytryptamine receptor 6. In words: Antagonist activity at human cloned 5HT6 receptor expressed in human HeLa cells assessed as blockage of 5-HT-stimulated cAMP formation after 10 mins by radioimmunoassay. Type of assay: functional, cell-based. Put shortly:
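HeLa cells stably transfected with human 5-HT6 receptor; antagonism read as blockade of 5-HT-stimulated cAMP formation; IC50 and Imax values determined in triplicate.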
`O=S(=O)(c1cccc(C(F)(F)F)c1)c1cccc2oc(N3CCNCC3)nc12`: the IC50 was determined as 120 nM and the Imax was 96%.

Regarding `O=S(=O)(c1cc(Cl)ccc1Cl)c1cccc2oc(N3CCNCC3)nc12`, the IC50 is 117 nM and the Imax was 92%.

On to `O=S(=O)(c1cccc2ccccc12)c1cccc2oc(N3CCNCC3)nc12`, for which the IC50 turned out to be 96 nM and the Imax was found to be 97%.

As to `COc1cccc(S(=O)(=O)c2cccc3oc(N4CCNCC4)nc23)c1`, the IC50 came to 100 nM and the Imax stood at 92%.

Take `CN1CCN(c2nc3c(S(=O)(=O)c4cccc5ccccc45)cccc3o2)CC1`: the half-inhibitory concentration (IC50) amounted to 105 nM and the Imax was determined as 83%.

In the case of `CCN1CCN(c2nc3c(S(=O)(=O)c4cccc5ccccc45)cccc3o2)CC1`, the IC50 was 248 nM and the Imax turned out to be 89%.

With `O=S(=O)(c1cccc2ccccc12)c1cccc2nc(N3CCNCC3)oc12`, the IC50 is 77 nM and the Imax amounted to 96%.
